The test system of test [1] is Pseudomonas aeruginosa. The test can be described thus: Antibacterial activity against Pseudomonas aeruginosa SANK 73090. The format is functional. An outline of the steps:
(§1)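 MIC by agar dilution on Nutrient Agar, following the NCCLS standard dilution method for aerobically growing bacteria.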

In another test the test system is Serratia marcescens. The test can be described thus: Antibacterial activity against Serratia marcescens SANK 72790. Format: functional. In a few lines:
as §1

Test [2] relates to Escherichia coli. The test can be described thus: Antibacterial activity against Escherichia coli SANK 72290. Format: functional. An outline of the steps: as §1
The next test deals with Klebsiella pneumoniae. The test can be described thus: Antibacterial activity against Klebsiella pneumoniae SANK 72490. Format: functional. An outline of the steps:
as §1

The subject of another test is Morganella morganii. The test can be described thus: Antibacterial activity against Morganella morganii SANK 72990. The format is functional. An outline of the steps:
as §1

Test [3] has as its system Pseudomonas aeruginosa. The test can be described thus: Antibacterial activity against Pseudomonas aeruginosa SANK 3719. The format is functional. In a few lines: as §1
The test system of test [4] is Enterobacter cloacae. The test can be described thus: Antibacterial activity against Enterobacter cloacae SANK 72690. The format is functional. An outline of the steps: as §1
For a further test, the system named is Salmonella enteritidis. The test can be described thus: Antibacterial activity against Salmonella enteritidis SANK 72390. Format: functional, Salmonella enterica subsp. enterica serovar Enteritidis. Particulars: Salmonella enterica. An outline of the steps: as §1
The subject of a further test is Proteus vulgaris. The test can be described thus: Antibacterial activity against Proteus vulgaris SANK 72890. The format is functional. An outline of the steps:
as §1

Test [5] relates to Escherichia coli. The test can be described thus: Antibacterial activity against Escherichia coli SANK 70569 (NIHJ JC-2). Format: functional. In a few lines:
as §1

For test [6], the system named is Enterobacter cloacae. The test can be described thus: Antibacterial activity against Enterobacter cloacae 846. Format: functional. An outline of the steps: as §1
Test [7] has as its system Pseudomonas aeruginosa. The test can be described thus: Antibacterial activity against Pseudomonas aeruginosa SANK 73190. The format is functional. An outline of the steps: as §1
A further test deals with Enterococcus faecalis. The test can be described thus: Antibacterial activity against Enterococcus faecalis SANK 71990. The format is functional. In a few lines: as §1
Test [8] relates to Staphylococcus aureus. The test can be described thus: Antibacterial activity against Staphylococcus aureus SANK 70668. Format: functional. An outline of the steps:
as §1

Test [9] deals with Staphylococcus aureus. The test can be described thus: Antibacterial activity against Staphylococcus aureus SANK 71790. Format: functional. In a few lines:
as §1

For test [10], the system named is Staphylococcus aureus. The test can be described thus: Antibacterial activity against Staphylococcus aureus SANK 71890 (MRSA). Format: functional. In a few lines:
as §1

By MIC is commonly meant the lowest concentration found to suppress growth. Read a low MIC as greater potency.

Values after ≈ are worked out from the molar mass of the structure shown.

With `CCCCCC[C@H]1OC(=O)CNC(=O)[C@@H]([C@@H](C)O)NC(=O)[C@H](CO)NC(=O)[C@H]([C@@H](C)CC)NC(=O)[C@H](CC(C)C)N(C)C(=O)[C@@H]1C`, the MIC in the test on Pseudomonas aeruginosa [1], against Serratia marcescens, against Escherichia coli [2], in the test on Klebsiella pneumoniae, with Morganella morganii and with Pseudomonas aeruginosa [3] was more than 100 µg/mL each time. Besides, the MIC against Enterobacter cloacae [4], in the test on Salmonella enteritidis, with Proteus vulgaris, against Escherichia coli [5], in the test with Enterobacter cloacae [6] and with Pseudomonas aeruginosa [7] was more than 100 µg/mL in each case.

For `CCCCCC[C@H]1OC(=O)CNC(=O)[C@H](CC)NC(=O)[C@H](CO)NC(=O)[C@H]([C@H](C)CC)NC(=O)[C@H](CC(C)C)N(C)C(=O)[C@@H]1C`, the MIC is more than 100 µg/mL in the test with Pseudomonas aeruginosa [1]; more than 100 µg/mL with Serratia marcescens; 25 µg/mL (≈ 39.1 µM) in the test on Escherichia coli [2]; 50 µg/mL (≈ 78.1 µM) against Klebsiella pneumoniae; more than 100 µg/mL in the test with Morganella morganii; more than 100 µg/mL against Pseudomonas aeruginosa [3]. For the same compound, the MIC is more than 100 µg/mL with Enterobacter cloacae [4]; 100 µg/mL (≈ 156 µM) in the test with Salmonella enteritidis; more than 100 µg/mL against Proteus vulgaris; 25 µg/mL (≈ 39.1 µM) with Escherichia coli [5]; 12.5 µg/mL (≈ 19.5 µM) with Enterobacter cloacae [6]; more than 100 µg/mL with Pseudomonas aeruginosa [7].

On to `CCCCCC[C@H]1OC(=O)CNC(=O)[C@@H]([C@H](C)OC)NC(=O)[C@H](CO)NC(=O)[C@H]([C@H](C)CC)NC(=O)[C@H](CC(C)C)N(C)C(=O)[C@@H]1C`, for which the MIC against Pseudomonas aeruginosa [1] is more than 100 µg/mL; against Serratia marcescens, more than 100 µg/mL; with Escherichia coli [2], 25 µg/mL (≈ 37.3 µM); in the test on Klebsiella pneumoniae, 50 µg/mL (≈ 74.6 µM); with Morganella morganii, more than 100 µg/mL; with Pseudomonas aeruginosa [3] it was more than 100 µg/mL. Also, the MIC with Enterobacter cloacae [4] is 100 µg/mL (≈ 149 µM); against Salmonella enteritidis, 50 µg/mL (≈ 74.6 µM); with Proteus vulgaris it was more than 100 µg/mL; in the test on Escherichia coli [5], 25 µg/mL (≈ 37.3 µM); against Enterobacter cloacae [6] it was 12.5 µg/mL (≈ 18.7 µM); with Pseudomonas aeruginosa [7], more than 100 µg/mL.

As to `CCCCCCCCCC[C@H]1OC(=O)CNC(=O)[C@H]([C@H](C)O)NC(=O)[C@H](CO)NC(=O)[C@H]([C@H](C)CC)NC(=O)[C@H](CC(C)C)N(C)C(=O)[C@@H]1C`, the MIC against Pseudomonas aeruginosa [1] was more than 100 µg/mL; in the test with Enterococcus faecalis it was 12.5 µg/mL (≈ 17.6 µM); with Serratia marcescens it was 3.13 µg/mL (≈ 4.4 µM); against Staphylococcus aureus [8] it was 6.25 µg/mL (≈ 8.78 µM); with Staphylococcus aureus [9], 6.25 µg/mL (≈ 8.78 µM); with Escherichia coli [2], 1.56 µg/mL (≈ 2.19 µM). Besides, the MIC is 1.56 µg/mL (≈ 2.19 µM) in the test with Klebsiella pneumoniae; more than 100 µg/mL against Morganella morganii; more than 100 µg/mL with Pseudomonas aeruginosa [3]; 3.13 µg/mL (≈ 4.4 µM) against Enterobacter cloacae [4]; 3.13 µg/mL (≈ 4.4 µM) with Salmonella enteritidis; more than 100 µg/mL in the test with Proteus vulgaris. Besides, the MIC was 1.56 µg/mL (≈ 2.19 µM) against Escherichia coli [5], 1.56 µg/mL (≈ 2.19 µM) in the test with Enterobacter cloacae [6], 12.5 µg/mL (≈ 17.6 µM) against Staphylococcus aureus [10] and more than 100 µg/mL against Pseudomonas aeruginosa [7].

On to `CCCCCCCC[C@H]1OC(=O)CNC(=O)[C@H]([C@H](C)O)NC(=O)[C@H](CO)NC(=O)[C@H]([C@H](C)CC)NC(=O)[C@H](CC(C)C)N(C)C(=O)[C@@H]1C`, for which the MIC against Pseudomonas aeruginosa [1] was more than 100 µg/mL; in the test with Enterococcus faecalis, 100 µg/mL (≈ 146 µM); in the test on Serratia marcescens, 12.5 µg/mL (≈ 18.3 µM); against Staphylococcus aureus [8] it was 50 µg/mL (≈ 73.1 µM); in the test with Staphylococcus aureus [9] it was 50 µg/mL (≈ 73.1 µM); in the test on Escherichia coli [2], 3.13 µg/mL (≈ 4.58 µM). Moreover, the MIC with Klebsiella pneumoniae was 3.13 µg/mL (≈ 4.58 µM); with Morganella morganii, more than 100 µg/mL; in the test with Pseudomonas aeruginosa [3], more than 100 µg/mL; in the test with Enterobacter cloacae [4] it was 12.5 µg/mL (≈ 18.3 µM); against Salmonella enteritidis, 6.25 µg/mL (≈ 9.14 µM); with Proteus vulgaris it was more than 100 µg/mL. Moreover, the MIC against Escherichia coli [5] was 3.13 µg/mL (≈ 4.58 µM); against Enterobacter cloacae [6], 1.56 µg/mL (≈ 2.28 µM); with Staphylococcus aureus [10], 50 µg/mL (≈ 73.1 µM); in the test with Pseudomonas aeruginosa [7] it was more than 100 µg/mL.

As for `CCCCCC[C@H]1OC(=O)CNC(=O)[C@H]([C@H](C)O)NC(=O)[C@H](CO)NC(=O)[C@H]([C@H](C)CC)NC(=O)[C@H](CC(C)C)NC(=O)[C@@H]1C`, the MIC with Pseudomonas aeruginosa [1], against Serratia marcescens, in the test with Escherichia coli [2], with Klebsiella pneumoniae, with Morganella morganii and against Pseudomonas aeruginosa [3] was more than 100 µg/mL each time. For the same compound, the MIC was more than 100 µg/mL in the test on Enterobacter cloacae [4]; more than 100 µg/mL against Salmonella enteritidis; more than 100 µg/mL against Proteus vulgaris; more than 100 µg/mL with Escherichia coli [5]; 100 µg/mL (≈ 156 µM) with Enterobacter cloacae [6]; more than 100 µg/mL in the test with Pseudomonas aeruginosa [7].

`CCCCCC[C@H]1OC(=O)CNC(=O)[C@@H]([C@@H](C)O)NC(=O)[C@H](CO)NC(=O)[C@H]([C@H](C)CC)NC(=O)[C@H](CC(C)C)N(C)C(=O)[C@@H]1C`: the MIC against Pseudomonas aeruginosa [1], against Serratia marcescens, in the test with Escherichia coli [2], with Klebsiella pneumoniae, with Morganella morganii and against Pseudomonas aeruginosa [3] was more than 100 µg/mL throughout. The MIC with Enterobacter cloacae [4] is more than 100 µg/mL; with Salmonella enteritidis, more than 100 µg/mL; in the test with Proteus vulgaris, more than 100 µg/mL; against Escherichia coli [5] it was more than 100 µg/mL; in the test on Enterobacter cloacae [6] it was 100 µg/mL (≈ 152 µM); in the test with Pseudomonas aeruginosa [7], more than 100 µg/mL.

With `CCCCCC[C@H]1OC(=O)CNC(=O)[C@H]([C@H](C)O)NC(=O)[C@H](CO)NC(=O)[C@H]([C@H](C)CC)NC(=O)[C@H](CC(C)C)N(C)C(=O)[C@@H]1C`, the MIC with Pseudomonas aeruginosa [1] is more than 100 µg/mL; in the test with Enterococcus faecalis it was more than 100 µg/mL; in the test with Serratia marcescens it was 100 µg/mL (≈ 152 µM); in the test with Staphylococcus aureus [8] it was more than 100 µg/mL; against Staphylococcus aureus [9], more than 100 µg/mL; in the test on Escherichia coli [2], 12.5 µg/mL (≈ 19.1 µM). The MIC in the test with Klebsiella pneumoniae is 25 µg/mL (≈ 38.1 µM); with Morganella morganii it was more than 100 µg/mL; in the test with Pseudomonas aeruginosa [3] it was more than 100 µg/mL; against Enterobacter cloacae [4] it was 50 µg/mL (≈ 76.2 µM); in the test on Salmonella enteritidis, 25 µg/mL (≈ 38.1 µM); against Proteus vulgaris it was more than 100 µg/mL. Moreover, the MIC with Escherichia coli [5] was 12.5 µg/mL (≈ 19.1 µM); against Enterobacter cloacae [6], 6.25 µg/mL (≈ 9.53 µM); against Staphylococcus aureus [10], more than 100 µg/mL; with Pseudomonas aeruginosa [7], more than 100 µg/mL.

For the compound `CCCCCC[C@H]1OC(=O)CNC(=O)[C@@H]([C@H](C)O)NC(=O)[C@H](CO)NC(=O)[C@H]([C@@H](C)CC)NC(=O)[C@H](CC(C)C)N(C)C(=O)[C@@H]1C`, the MIC was more than 100 µg/mL in the test with Pseudomonas aeruginosa [1]; more than 100 µg/mL against Serratia marcescens; 12.5 µg/mL (≈ 19.1 µM) against Escherichia coli [2]; 25 µg/mL (≈ 38.1 µM) in the test on Klebsiella pneumoniae; more than 100 µg/mL in the test on Morganella morganii; more than 100 µg/mL with Pseudomonas aeruginosa [3]. The MIC was 50 µg/mL (≈ 76.2 µM) in the test on Enterobacter cloacae [4]; 50 µg/mL (≈ 76.2 µM) against Salmonella enteritidis; more than 100 µg/mL against Proteus vulgaris; 12.5 µg/mL (≈ 19.1 µM) in the test on Escherichia coli [5]; 6.25 µg/mL (≈ 9.53 µM) in the test with Enterobacter cloacae [6]; more than 100 µg/mL in the test with Pseudomonas aeruginosa [7].

The record behind these values is ChEMBL document CHEMBL1145725, “Synthesis and antimicrobial activity of novel globomycin analogues” (2003).
